Assay: Metal cation competition
Type: physicochemical
Summary of the method: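 200 μM ligand (1 mL) was labelled with 30–50 μCi neutralised 89Zr for 1 h at room temperature, and complete labelling was confirmed by radio-TLC. 200 μL aliquots were mixed with 200 μL 1 mM metal salt (e.g. CoCl2) at pH 7.4 and incubated at 37 °C with agitation. Radio-TLC at 1 h, 1, 5, 7 d gave % intact complex. Mean and SD from two experiment sets.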

## CC(=O)N(O)CCCCCNC(=O)CCC(=O)N(O)CCCCCNC(=O)CCC(=O)N(O)CCCCCN [DFO, desferrioxamine B]
After 7 days of incubation with FeCl3
  ^89Zr^4+ released: > 50%
In the presence of Ga^3+
  ^89Zr^4+ released: ~9%

From paper PMC4059252 (Journal of Medicinal Chemistry, 2014)
